A selection: hits, their analogues and other compounds. The true share with any hit is near 3.1%.
CHO parental Ca: ATP-evoked calcium signal inhibitors, parental CHO, primary screen, counter-screen for OX1R antagonist project, cell-based, fluorescence, Fluo-8 calcium dye. AID 463079, 2010. inhibition, % at 5.6 µM. actives 0.63% (n = 330,000). parental CHO-K1, ATP-induced calcium, Fluo-8 fluorescence;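 active = inhibition above that plate's mean sample inhibition plus 3 SD, cut at about 26% in these data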
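Test system: parental CHO cells; detection: calcium-sensitive Fluo-8 fluorescence; evaluation: percent inhibition of calcium signal; also added: ATP as calcium-mobilizing challenge; repeats: one well per compound; control set: ATP-challenged DMSO wells low, unchallenged DMSO wells high; compound: single nominal dose of 5.6 µM per compound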
OX1R antag-1: OX1R (HCRTR1) antagonists, primary screen, fluorescence, CHO/OX1R cells, Fluo-8 calcium, orexin A; Fluo-8 calcium fluorescence; inhibition, % at 5 µM; Orexin/Hypocretin receptor type 1 (Homo sapiens), O43613; actives 0.43% (n = 330,000);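 active = inhibition above its plate's threshold, mean inhibition of all tested compounds on the plate plus 3 SD, cut at about 37% in these data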
Target sequence (O43613 whole entry, looked up): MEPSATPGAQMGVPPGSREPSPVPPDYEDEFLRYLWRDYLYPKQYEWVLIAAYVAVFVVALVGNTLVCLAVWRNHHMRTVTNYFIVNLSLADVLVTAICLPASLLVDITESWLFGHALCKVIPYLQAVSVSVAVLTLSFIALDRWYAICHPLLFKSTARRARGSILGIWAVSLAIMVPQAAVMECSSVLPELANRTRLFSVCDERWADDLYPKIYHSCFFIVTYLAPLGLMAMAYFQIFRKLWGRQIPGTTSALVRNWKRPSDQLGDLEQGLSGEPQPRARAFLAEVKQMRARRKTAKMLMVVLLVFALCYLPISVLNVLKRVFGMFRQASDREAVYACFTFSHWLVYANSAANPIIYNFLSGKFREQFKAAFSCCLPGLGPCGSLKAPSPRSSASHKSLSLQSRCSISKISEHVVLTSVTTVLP
OX1R antag-2: antagonists of human orexin 1 receptor (OX1R). OX1R-expressing cells, FRET antagonist read-out. AID 485270, 2010. inhibition, % at 6.6 µM. actives 1.8% (n = 330,000). Orexin/Hypocretin receptor type 1 (Homo sapiens), O43613; in the data active = inhibition mostly above about 38%, no sharp cut-off; inactive = mostly below about 40%
GalR3 antag: GalR3 antagonists in HEK293 cells, primary screen, cell-based, fluorescence readout | actives 0.44% (n = 360,000) | Galanin receptor type 3 (Homo sapiens), O60755 | inhibition, % at 3 µM | HEK293 GalR3-CNG cAMP membrane potential fluorescence; galR3 body fused to GalR1 C-terminus;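 active = inhibition above the screen-wide average plus 3 SD, cut at about 13% in these data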;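 note: forskolin and galanin both at EC90 stimulate the cells; cAMP rise reported by CNG channel membrane potential dye signal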
Target sequence (O60755 1-299 limits assumed): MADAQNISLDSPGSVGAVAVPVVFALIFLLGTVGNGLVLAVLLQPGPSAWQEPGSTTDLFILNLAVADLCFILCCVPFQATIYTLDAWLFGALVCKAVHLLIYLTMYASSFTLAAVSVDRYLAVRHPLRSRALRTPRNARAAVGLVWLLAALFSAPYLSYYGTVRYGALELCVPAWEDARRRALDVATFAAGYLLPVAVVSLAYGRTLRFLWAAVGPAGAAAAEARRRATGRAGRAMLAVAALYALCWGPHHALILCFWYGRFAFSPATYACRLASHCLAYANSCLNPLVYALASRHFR
GPR7 antag: GPR7 receptor antagonists, primary screen, cell-based, fluorescence, single concentration; Neuropeptides B/W receptor type 1 (Homo sapiens), P48145; GPR7-expressing cells, fluorescence antagonist assay; inhibition, % at 4.4 µM; actives 1.1% (n = 290,000); AID 1861, 2009; in the data active = inhibition above about 16%, passing the limit was not always enough;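 note: cells stimulated with the agonist NPW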
Of the large screens only hits and unclear results are named; the others gave an inactive call.

Cc1ccc(NC(=O)CSc2nc3ccccc3c(=O)n2CCCN2CCCCC2)cc1Cl	GPR7 antag 25
CC(C)(C)[C@H]1COC(=O)[C@@H](Cc2ccc(F)cc2)C/C=C\C[C@@H](CC(=O)N[C@@H](CO)Cc2ccccc2)C(=O)N1	OX1R antag-2 62.3 (no result: GPR7 antag)
CC(C)(C)NC(=O)c1cccc2c1C(=O)c1ccccc1-2	none
NC(=O)c1ccc(NC(=O)CCN2C(=O)c3ccccc3C2=O)cc1	none
O=C(CSc1nnc(-c2ccc(Cl)cc2)n1Cc1ccco1)Nc1ccc2c(c1)OCCO2	none
COc1cccc(CNC(=O)[C@H]2CCCN2C(=O)[C@H]2CCCN2C(=O)c2ccc(F)cc2F)c1	none (no result: CHO parental Ca, OX1R antag-1, OX1R antag-2, GPR7 antag)
CN(C)/C=C/C(=O)c1ccc(Oc2ccccc2)cc1	none
CC(C)C(=O)N(c1cc2sc(=O)oc2c2ccccc12)S(=O)(=O)c1cccs1	CHO parental Ca 87.2, OX1R antag-1 67.7
N/C(=N\OC(=O)COc1ccc(Br)cc1Cl)c1cccnc1	none
O=C(Nc1cnn(Cc2ccc(Cl)cc2)c1)c1ccc([N+](=O)[O-])cc1	CHO parental Ca 64
O=C1NCCCC1C(=O)N/N=C/c1ccc([N+](=O)[O-])cc1 (stereo not given)	OX1R antag-2 53.6
C[C@@H]1CN(C(=O)OC(C)(C)C)CCN1c1ccc(N2CCS(=O)(=O)CC2)c(C#N)c1	none (no result: CHO parental Ca, OX1R antag-1, OX1R antag-2, GPR7 antag)
O=C(Nc1cccc(Cl)c1)Nc1ccc2nccnc2c1	OX1R antag-2 34.0
CCN(CC)C(=O)Cn1c(C)c(/C=C/c2cc[n+](C)cc2)c2ccccc21	OX1R antag-2 72
Cc1ccc(-n2c(C)nn(Cc3ccc([N+](=O)[O-])cc3)c2=O)cc1	none
O=c1c2ccccc2nc2c3ccccc3cnn12	OX1R antag-2 41.2
O=[N+]([O-])c1ccc(-c2ccc(/C=N/O)o2)cc1	none
CCCCCCCCN1C(=O)[C@@H](CC(=O)NCc2cccs2)C[C@@]2(C(=O)OC)C1=C[C@H](C(C)(C)C)O[C@@H]2C	none (no result: CHO parental Ca, OX1R antag-1, OX1R antag-2, GPR7 antag)
COc1ccccc1CC(=O)N(CCC1=CCCCC1)c1c(N)n(Cc2ccccc2)c(=O)[nH]c1=O	none (no result: GPR7 antag)
COc1ccc2[nH]c3c(c2c1)CCN1C(=O)C(CC(=O)NC/C=C(\C)CCC=C(C)C)C[C@H](C(=O)N2CCCCC2)[C@@]31C (stereo not given in full)	OX1R antag-1 51 (no result: GalR3 antag, GPR7 antag)
Cc1ccc(S(=O)(=O)NC2=C(N3CCN(Cc4ccccc4)CC3)C(=O)c3ccccc3C2=O)cc1	none
Cc1ccc(S(=O)(=O)N2[C@@H](c3ccccc3F)C(C(=O)O)=CC[C@H]2c2ccc(Cl)c(Cl)c2)cc1	OX1R antag-2 67 (no result: GPR7 antag)
Cc1ccc([C@H]2C(C(=O)O)=CC[C@@H](c3ccc(Cl)c(Cl)c3)N2S(=O)(=O)c2ccc(C)cc2)cc1	none (no result: GPR7 antag)
O=C(N/N=C/c1cccc(OC2CSC2)c1)c1ccccc1O	OX1R antag-2 72
CCCCn1c(N)c(N(Cc2ccccc2OC)C(=O)C(C)Oc2cccc(Cl)c2)c(=O)[nH]c1=O (stereo not given)	none (no result: CHO parental Ca, OX1R antag-1, OX1R antag-2, GPR7 antag)
CS(=O)(=O)c1ccc2nc(NC(=O)CS(=O)(=O)Cc3ccccc3)sc2c1	OX1R antag-2 71.5
O=C(O)C1CCCN1C(=O)C1CCN(S(=O)(=O)c2cccc(C(F)(F)F)c2)CC1 (stereo not given)	none (no result: CHO parental Ca, OX1R antag-1, OX1R antag-2, GPR7 antag)
N#Cc1c(=O)c2nc(NCCCO)ncc2n2c(=O)c3ccccc3[nH]c12	none
COc1ccc(Cl)cc1NC(=O)CN(C)C(=O)c1sc2ccccc2c1Cl	none (no result: GPR7 antag)
C[C@H](NC(=O)C1(c2ccccc2)CCN(C(=O)OC(C)(C)C)CC1)C(=O)N[C@@H](C(=O)O)c1ccccc1	none
Cn1c(=O)c(C(=O)NNC(=O)c2cccc(Cl)c2)c(O)c2ccccc21	CHO parental Ca 47.0, OX1R antag-1 43.9
CC(C)Cn1c(N)c(C(=O)COC(=O)C2=COCCO2)c(=O)n(C)c1=O	GPR7 antag 19
CSc1ccc(Cl)c(C(=O)NCCOc2cc(C)ccc2C(C)C)c1	CHO parental Ca 53, OX1R antag-1 46
CC(C)=CCC12Oc3cc(O)ccc3C1(O)Oc1cc3c(c(O)c1C2=O)C=CC(C)(C)O3 (stereo not given)	CHO parental Ca 44 (no result: GalR3 antag, GPR7 antag)
C=CCOC(=O)c1[nH]c2c(c1C)C(=O)CC(c1cc(OC)c(OC)c(OC)c1)C2 (stereo not given)	CHO parental Ca 33 (no result: GalR3 antag)
Cc1ccccc1-n1c2nc(=O)n(C)c(=O)c-2cc2ccccc21	OX1R antag-2 65
CC(=O)Nc1ccc(S(=O)(=O)N(Cc2ccccc2)c2ccccn2)cc1	none
COc1ccc([C@H]2C[C@H](n3cc(-c4ccc(F)cc4)nn3)[C@@H](O)CN2CC2CCCCC2)cc1	none (no result: CHO parental Ca, OX1R antag-1, OX1R antag-2, GPR7 antag)
COc1ccc(/C=C/c2nc(-c3ccccc3)cc(=O)[nH]2)cc1	none
COc1ccc(NC(=O)c2cccc(NC3=NC4CS(=O)(=O)CC4S3)c2)cc1Cl (stereo not given)	none (no result: GalR3 antag)
CCOC(=O)c1cc(NC(=O)Nc2ccccc2Cl)c(C)nc1C	none
CCCCn1c(NC(C)=O)c(C#N)c2nc3ccccc3nc21	none
COc1cc(CNn2c(C)n[nH]c2=S)cc(Cl)c1OCc1ccc(F)cc1	CHO parental Ca 35, OX1R antag-1 45
COc1ccc2nc(SCC(=O)NC3(C#N)CCCCC3)[nH]c2c1	none (no result: GPR7 antag)
C/C(=N\Nc1nc2ccccc2nc1C)c1ccccc1O	OX1R antag-2 64
CC(C)c1ccccc1OCC(=O)Nc1ccccc1C(=O)N1CCOCC1	none
O=[N+]([O-])c1ccc(Sc2n[nH]c(-c3ccccc3)n2)nc1	OX1R antag-2 74
O=C(N/N=C/c1ccc(-c2ccc(Br)cc2)o1)c1ccc2c(c1)OCO2	OX1R antag-2 36
COc1ccc2ccccc2c1C(O)c1nccn1C (stereo not given)	OX1R antag-2 64
O=S(=O)(c1cccs1)N1CCCc2ccccc21	CHO parental Ca 56.3
Cc1ccc(S(=O)(=O)Nc2ccc(N3CCOCC3)cc2)cc1C	none
O=c1c2cc(Br)ccc2nc2n1CCCCC2	none (no result: GalR3 antag)
O=[N+]([O-])c1ccc(Nc2ccccc2)c2nonc12	OX1R antag-2 68
CCN(CC)c1ccc(/C=N/N(c2ccccc2)c2ccccc2)c(O)c1	none
N=C1/C(=C\c2coc3ccccc3c2=O)C(=O)N=C2SC=CN12	CHO parental Ca 30
CC(C)(C)C1CCNC(=O)CC1 (stereo not given)	none (no result: CHO parental Ca, OX1R antag-1, OX1R antag-2, GPR7 antag)
COc1ccc(CN(C(=O)CN2C(=O)COc3ccccc32)C2CCCC2)c(OC)c1	OX1R antag-2 58
Cc1ccc2oc(C(=O)NCc3ccc4c(c3)OCO4)c(C)c2c1	none
CC(Oc1ccc(Br)cc1)C(=O)Nc1cc(S(=O)(=O)N2CCOCC2)ccc1N1CCCC1 (stereo not given)	none (no result: GPR7 antag)

Screening results from PubChem.
